# Screening results: PubChem, Sanford-Burnham Center for Chemical Genomics
# STEP block: STEP phosphatase inhibitors, primary screen, biochemical, fluorescence intensity, uHTS; 360,000 compounds, 0.25% hits; inhibition, % at 20 µM; AID 588621, 2011; Tyrosine-protein phosphatase non-receptor type 5 (Homo sapiens), P54829; recombinant STEP, OMFP fluorogenic substrate;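 active = inhibition at 20 µM, scaled per plate between control wells, above about 37%, limit read from the data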;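 also: 0% = DMSO with enzyme and substrate and 100% = substrate only without enzyme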
#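 Also added – OMFP at 25 µM · Test system – STEP tyrosine phosphatase · Technique – FITC-channel fluorescence of OMFP product · Schedule – 20 min at room temperature, dark · Evaluation – control-normalized % inhibition with plate pattern correction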
# DNMT1 inh: human DNMT1 methyltransferase inhibitors, primary screen, biochemical, molecular beacon, fluorescence, HinP1I cleavage, uHTS | DNA (cytosine-5)-methyltransferase 1 (Homo sapiens), P26358 | inhibition (reported as % activation of signal), % at 10 µM | 360,000 compounds, 0.83% hits | AID 588458, 2011; in the data active = inhibition above about 50%
# Rpn11 inh: Rpn11 (PSMD14) deubiquitinase inhibitors, primary screen, biochemical, fluorescence polarization, uHTS | 360,000 compounds, 0.59% hits | human 26S proteasome, Ub4-pepOG fluorescence polarization; 20S core pre-blocked with epoxomicin | inhibition, % at 20 µM | 26S proteasome non-ATPase regulatory subunit 14 (Homo sapiens), O00487 | AID 588493, 2011;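 active = inhibition at 20 µM, scaled to each plate's controls, above about 33%, limit read from the data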
# Target sequence (O00487 whole entry, looked up): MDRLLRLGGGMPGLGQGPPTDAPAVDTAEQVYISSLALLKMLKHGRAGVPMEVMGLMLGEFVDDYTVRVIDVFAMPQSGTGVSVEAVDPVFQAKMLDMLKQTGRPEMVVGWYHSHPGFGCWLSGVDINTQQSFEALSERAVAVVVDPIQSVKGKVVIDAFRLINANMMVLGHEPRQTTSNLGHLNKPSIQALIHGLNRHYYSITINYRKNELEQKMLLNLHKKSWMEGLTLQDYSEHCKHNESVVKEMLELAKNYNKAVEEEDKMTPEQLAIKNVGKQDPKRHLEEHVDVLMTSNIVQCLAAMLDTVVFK
# SUMO1 PPI mod: modulators of SUMO1 protein-protein interactions, primary screen, biochemical, uHTS; Small ubiquitin-related modifier 1 (Homo sapiens), P63165; SUMO1 binding to a labelled peptide, TR-FRET, 1 h; inhibition, % at 20 µM; 360,000 compounds, 0.33% hits; in the data active = inhibition above about 37%
# Scp1 inh: Scp-1 phosphatase inhibitors, primary screen, biochemical, colorimetric, uHTS; Recombinant Scp1, phosphopeptide, malachite green phosphate absorbance; inhibition, % at 20 µM; Carboxy-terminal domain RNA polymerase II polypeptide A small phosphatase 1 (Homo …; 340,000 compounds, 0.88% hits;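 active = inhibition above about 50% at 20 µM, limit read from the data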;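 also: plate controls were DMSO wells with enzyme for no effect and wells lacking enzyme for full effect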
# Target sequence (Q9GZU7 76-261 limits assumed): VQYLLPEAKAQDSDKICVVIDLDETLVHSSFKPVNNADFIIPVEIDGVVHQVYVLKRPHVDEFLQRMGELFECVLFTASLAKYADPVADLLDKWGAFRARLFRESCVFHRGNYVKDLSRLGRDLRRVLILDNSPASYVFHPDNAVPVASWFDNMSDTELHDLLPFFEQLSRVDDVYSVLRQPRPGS
#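 Material – SCP-1 phosphatase catalytic domain, residues 76-261 · Buffer or medium – Acidic Tris acetate buffer with magnesium and detergent · Also added – Phospho 17-mer peptide substrate · Compound – single 20 µM dose, 1% DMSO · Times – 45 min room-temperature reaction, 5 min colour, 30 min stabiliser · Technique – Phosphate-binding colour reagent, absorbance read at 630 nm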
# LMPTP block: LMPTP phosphatase inhibitors, primary screen, biochemical, fluorescence intensity, uHTS | recombinant LMPTP-A, OMFP fluorogenic substrate | inhibition, % at 20 µM | 360,000 compounds, 0.22% hits | AID 651560, 2012;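 active = compounds that cut the enzyme signal by at least half of the control window in the single-dose screen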;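 also: plate controls were DMSO wells with enzyme plus substrate for no effect and substrate without enzyme for full effect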
# Target sequence (P24666 whole entry, looked up): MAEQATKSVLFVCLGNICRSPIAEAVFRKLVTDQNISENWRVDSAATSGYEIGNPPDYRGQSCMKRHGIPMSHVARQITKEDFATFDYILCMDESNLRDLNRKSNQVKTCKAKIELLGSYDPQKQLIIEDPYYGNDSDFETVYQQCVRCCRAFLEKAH
#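 Buffer or medium: Bis-Tris pH 6.0, DTT, detergent; Assay system: LMPTP-A enzyme; Quantity: 0.625 nM enzyme; Detection: endpoint fluorescence intensity; Times: 50 min dark incubation at room temperature; Controls: substrate-only low control, DMSO enzyme-plus-substrate high control; Doses: single 20 µM dose; Read-out: percent inhibition versus substrate-only and uninhibited controls; Reagent: 400 µM OMFP.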
# Rpn11 confirm: Rpn11 (PSMD14) deubiquitinase inhibitors, confirmation, biochemical, fluorescence polarization, single concentration; shares compounds with Rpn11 inh; purified human 26S proteasome, Ub4-pepOG fluorescence polarization; proteasome pretreated with epoxomicin; inhibition, % at 20 µM; 1,900 compounds, 29% hits; AID 602318, 2012
# MMP-2 counter: MMP-2 enzyme inhibition, confirmation, counter-screen for RPN11 inhibitor project, biochemical, fluorescence, single concentration; shares compounds with Rpn11 inh; recombinant MMP-2, FRET peptide cleavage fluorescence; inhibition, % at 20 µM; 1,900 compounds, 4% hits; AID 602330, 2012;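 also: human MMP-2 activated beforehand with APMA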
# Thrombin FP: bovine thrombin protease inhibition, confirmation, counter-screen for Rpn11 inhibitor project, biochemical, fluorescence polarization, single concentration. shares compounds with Rpn11 inh. bovine thrombin cleavage of Ub4-pepOG. inhibition, % at 20 µM. 1,900 compounds, 13% hits. AID 602333, 2012;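 active = mean inhibition at least 40% at 20 µM, or signal 3 deviations below plate average, so some actives read negative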;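 also: plate controls were thrombin with DMSO for no effect and buffer wells lacking thrombin for full effect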
# An asterisk follows results filed as active; / = no result given; + = active, no number. Hits are enriched below; roughly 2.3% of the tested compounds scored in any of these assays. Rule as the data show it, unless noted: active = inhibition above about 40%; inactive = the rest.
SMILES,STEP block,DNMT1 inh,Rpn11 inh,SUMO1 PPI mod,Scp1 inh,LMPTP block,Rpn11 confirm,MMP-2 counter,Thrombin FP
CCOC(=O)CCC(=O)Nc1ccc([N+](=O)[O-])cc1C,-3,-3,138*,-4,-5,-1,-8,-31,-10
Cn1c(=O)c(=O)n(C)c2cc(N3CCCCC3)c(NS(=O)(=O)c3ccc([N+](=O)[O-])cc3)cc21,-2,-2,-3,-26,-1,-1,/,/,/
CC(C)CN(C(=O)CSc1nnnn1-c1ccccc1)c1c(N)n(CC(C)C)c(=O)[nH]c1=O,6,0,-9,-1,-4,-1,/,/,/
Cc1cc2ncn(/N=C/c3ccc([N+](=O)[O-])o3)c2cc1C,1,-10,50*,-19,0,-1,50*,-22,20
CC(C)C(=O)Nc1ccc(NC(=O)c2cc3ccccc3o2)cc1,3,0,177*,4,-5,-1,-3,-19,-1
COC(=O)C[C@@H]1C=C[C@@H](NC(=O)NC2CCCC2)[C@@H](CO)O1,/,/,/,1,/,-2,/,/,/
O=C(O)Cn1cc(/C=N/NC(=O)c2cc3cc(Br)ccc3o2)c2ccccc21,4,0,-3,5,-2,0,/,/,/
CCCCOC(=O)c1ccc(NC(=O)C(CCS(C)(=O)=O)NC(C)=O)cc1 (stereo unspecified),0,2,36*,-1,-9,0,-15,-38,-8
CCOC(=O)c1sc2nc3c(SCCC(=O)O)cc(C(=O)c4cc(OC)ccc4O)cn3c(=O)c2c1C,96*,104*,163*,84*,27,92*,80*,31,8
CC(C)c1cccc(-c2ccc3c(c2)S(=O)(=O)c2cccc(C(=O)O)c2C3=O)c1,1,6,3,-9,-4,0,/,/,/
CC(Nc1ccc(Br)cn1)c1cc(Cl)ccc1O (stereo unspecified),0,-2,73*,10,1,1,6,8,4
S=C(CN1CCCC1=S)NCCc1ccccc1,-2,0,3,-1,-17,-1,/,/,/
Cc1ccc2nc(NCCCO)[nH]c2c1,-3,-2,41*,4,-2,0,-11,-35,-19
O=C(NCCN1CCCCCC1)c1ccc(CS(=O)(=O)c2ccc(Br)cc2)o1,-1,27,53*,-27,-8,22,32,14,13
COCCNC(=O)C(c1ccc(C)o1)N(C(=O)Cn1nnc2ccccc21)c1ccccc1 (stereo unspecified),-1,8,-7,-1,-9,0,/,/,/
COc1ccc(Cl)cc1C(=O)Nc1cccc(-c2ccc3nncn3n2)c1,61*,17,+,47*,42,40,76*,16,14
C[C@H]1O[C@@H](n2cc(F)c(=O)[nH]c2=O)[C@H](O)[C@@H]1O,-3,0,-7,3,-6,0,/,/,/
COc1ccc(NC(=O)Nc2nc(C)cc(C)n2)c(OC)c1,2,1,4,-2,3,1,/,/,/
Clc1cccc(Sc2ccc(-c3ccccn3)s2)c1,2,-2,67*,-1,-2,1,-12,-4,-16
CCOc1ccc(NC(=S)NC(=O)/C=C/c2ccc(OC)c(OC)c2)c([N+](=O)[O-])c1,2,-11,-1,-1,-8,2,/,/,/
CC(C)N1CCC1(C)C(=O)Nc1cc(-c2ccccc2)nn1C (stereo unspecified),-2,1,0,3,/,-2,/,/,/
O=C(O)c1ccc2c(c1)C(=O)N(c1cc([N+](=O)[O-])ccn1)C2=O,-3,3,1,-25,11,-1,/,/,/
O=C(Nc1ccc(Cl)cc1)c1cc2c(cc1O)[nH]c1ccccc12,-2,-25,-1,-2,-22,3,/,/,/
COc1ccc2c(c1OC)C(=O)OC2Nc1nc(-c2cccc([N+](=O)[O-])c2)cs1 (stereo unspecified),3,-1,6,-17,-5,1,/,/,/
COc1cccc(-n2c(SCC(N)=O)nc3ccccc3c2=O)c1,-2,2,66*,-1,-7,-1,56*,-4,19
SMILES,STEP block,DNMT1 inh,Rpn11 inh,SUMO1 PPI mod,Scp1 inh,LMPTP block,Rpn11 confirm,MMP-2 counter,Thrombin FP
CCn1ncc([C@@H]2C[C@H]3CN(Cc4cccc(Cl)c4)C(=O)[C@]34CCCN24)c1C,0,2,18,-2,-1,1,/,/,/
Cn1ncc(Cl)c1C(=O)Nc1cc(C(F)(F)F)ccc1F,1,1,+,-2,-2,0,-5,-49,-11
COc1nc(N)c(S(=O)(=O)c2ccccc2)cc1C#N,-2,-2,54*,6,-4,-1,13,-39,-11
NC(=O)N/N=C/c1sc(N2CCCCC2)nc1-c1cccs1,3,-13,56*,-7,14,1,4,-11,-1
OC1Cc2ccccc2C1Nc1cccc(C(F)(F)F)c1 (stereo unspecified),2,0,3,35,4,0,/,/,/
CC(C)(C)c1cc(C(F)(F)F)c(C#N)c(=O)[nH]1,-1,0,65*,9,-6,-3,5,-22,4
CCOc1ccc(NC(=O)/C=C/c2ccc(OC)cc2)c([N+](=O)[O-])c1,1,5,48*,-8,-8,0,-16,-26,-20
COc1ccc(C(=O)c2c3ccc(C(F)(F)F)cc3[n+]([O-])n2CCCN)cc1,1,0,-5,-14,1,-1,/,/,/
CN1CCN(S(=O)(=O)c2ccc3c(c2)oc(=O)n3C)CC1,-4,0,61*,-4,-2,-1,18,-33,11
